ChEMBL document CHEMBL1155380, “Synthesis and characterization of a novel iNOS/Akt inhibitor Se,Se'-1,4-phenylenebis(1,2-ethanediyl)bisisoselenourea (PBISe)--against colon cancer” (Bioorg Med Chem Lett, 2010)
Active and inactive are the calls of the source. The calls are words filed in the database; no cut-off is given here.

Legend:
[1] = tested on: HCT-116; assay: Antitumor activity against human HCT116 cells after 72 hrs by MTS assay; type: functional, cell-based; conditions: HCT-116, 72 h
Procedure, shortened: (§1)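 Colon adenocarcinoma cells (Advanced DMEM with 2 mM L-glutamine and 10% heat-treated FBS, or RPMI-1640 with 10% FBS) exposed to increasing concentrations (10–100 μM, or 1.6–50 μM) for 72 h. Viable cells quantified by MTS. IC50 from dose-response curves, at least three independent experiments.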

[2] = tested on: SW480; assay: Antitumor activity against human SW480 cells after 72 hrs by MTS assay; type: functional, cell-based; conditions: SW480, 72 h; procedure, shortened: as §1
[3] = tested on: Caco-2; assay: Selectivity ratio of IC50 for human Caco-2 cells to IC50 for human FF2441 cells
Procedure, shortened: (§2)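 Colon adenocarcinoma lines (Caco-2, HT-29, HCT-116, SW-480) were grown in Advanced DMEM with 10% heat-treated FBS and L-glutamine, or in RPMI-1640 with 10% FBS. They were exposed to PBS vehicle or graded compound (10–100 μM, or 1.6–50 μM) for 72 h, and viability was read by MTS. FF2441 normal fibroblasts were tested by a similar MTS procedure. IC50 was fitted from dose-response curves.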

[4] = tested on: HT-29; assay: Selectivity ratio of IC50 for human HT-29 cells to IC50 for human FF2441 cells; procedure, shortened: as §2
[5] = Selectivity ratio of IC50 for human HCT116 cells to IC50 for human FF2441 cells; type: ADME, cell-based, HCT-116; conditions: HCT116 cells and FF2441 cells; procedure, shortened: as §2
[6] = tested on: SW480; assay: Ratio of IC50 for human SW480 cells to IC50 for human FF2441 cells; procedure, shortened: as §2
[7] = tested on: Caco-2; assay: Antitumor activity against human Caco-2 cells after 72 hrs by MTS assay; type: functional, cell-based; conditions: Caco-2, 72 h
Procedure, shortened: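 Cells plated at 5×10^3 per well for 24 h, then exposed to PBS vehicle or increasing compound concentrations for 72 h. Viable cells were quantified by MTS and expressed as a percentage of the PBS-treated control. IC50 was fitted from dose-response curves, from at least three independent experiments, and reported with standard error.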

[8] = tested on: WM-115; assay: Antitumor activity against human WM115 cells after 24 hrs by MTS assay; type: functional, cell-based; conditions: WM-115, 24 h
Procedure, shortened: (§3)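 Cells plated at 5×10^3 per well for 24 h, then treated with PBS vehicle or increasing concentrations (10–100 μM or 1–40 μM). Viable cells measured by MTS as percent of PBS control. IC50 from dose-response curves. Normal FF2441 fibroblasts run alongside. Lines grown in DMEM/10% FBS, except WM115 in Tu2% medium without calcium chloride, with 2% heat-treated FBS.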

[9] = tested on: HT-1080; assay: Antitumor activity against human HT1080 cells after 24 hrs by MTS assay; type: functional, cell-based; conditions: HT-1080, 24 h; procedure, shortened: as §3
[10] = tested on: A549; assay: Antitumor activity against human A549 cells after 24 hrs by MTS assay; type: functional, cell-based; conditions: A549, 24 h; procedure, shortened: as §3
[11] = tested on: PC-3; assay: Antitumor activity against human PC3 cells after 24 hrs by MTS assay; type: functional, cell-based; conditions: PC-3, 24 h; procedure, shortened: as §3
[12] = tested on: OVCAR-3; assay: Antitumor activity against human OVCAR-3 cells after 24 hrs by MTS assay; type: functional, cell-based; conditions: OVCAR-3, 24 h; procedure, shortened: as §3
[13] = tested on: MDA-MB-231; assay: Antitumor activity against human MDA-MB-231 cells after 24 hrs by MTS assay; type: functional, cell-based; conditions: MDA-MB-231, 24 h; procedure, shortened: as §3
[14] = tested on: Cancer cell lines; assay: Inhibition of MAPK in human colon cancer cells assessed as decrease in pAKT level at 2 to 6 uM by Western blot analysis; type: cell-based
Procedure, shortened: (§4)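 They were cleared at ≥10,000×g for 10 min at 4°C and assayed by BCA; 30 μg per lane went on NuPAGE gels, then PVDF. Probes: phospho-Akt (Ser473), phospho-PRAS40, cleaved PARP and p27, with HRP secondaries and ECL detection.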

[15] = tested on: Cancer cell lines; assay: Inhibition of MAPK in human colon cancer cells assessed as decrease in pPRAS40 level at 2 to 6 uM by Western blot analysis; type: cell-based; procedure, shortened: as §4
[16] = tested on: Cancer cell lines; assay: Inhibition of MAPK in human colon cancer cells assessed as decrease in AKT2 level at 2 to 6 uM by Western blot analysis; type: cell-based
[17] = tested on: Cancer cell lines; assay: Inhibition of MAPK in human colon cancer cells assessed as increase in cleaved PARP level at 2 to 6 uM by Western blot analysis; type: cell-based; procedure, shortened: as §4
[18] = tested on: Cancer cell lines; assay: Inhibition of MAPK in human colon cancer cells assessed as increase in p27 level at 2 to 6 uM by Western blot analysis; type: cell-based; procedure, shortened: as §4
[19] = tested on: HT-29; assay: Antitumor activity against human HT-29 cells after 72 hrs by MTS assay; type: functional, cell-based; conditions: HT-29, 72 h; procedure, shortened: as §1
[20] = molecular target: Nitric oxide synthase, inducible (Homo sapiens) (UniProt P35228); assay: Inhibition of iNOS in human Caco-2 cells assessed as reduction of total nitrite production at 2 uM after 72 hrs by colorimetric assay relative to control; type: cell-based
Procedure, shortened: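 Caco-2 cells (1×10^6) in Advanced DMEM/10% heat-treated FBS for 12 h, then conditioned in phenol-red-free DMEM/0.5% FBS. Treated 72 h in the same medium, PBS control. Supernatant cleared at 500×g, incubated 2 h with nitrate reductase and cofactors, then Griess reagents I and II. A540 read against a nitrate standard curve (5–35 μM). One-way ANOVA.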

[21] = tested on: Cancer cell lines; assay: Inhibition of PI3K in human colon cancer cells assessed as decrease in pAKT level at 2 to 6 uM by Western blot analysis; type: cell-based
Procedure, shortened: (§5)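 Lysates in HEPES pH 7.5/NaCl/EDTA/Triton X-100 buffer with phosphatase and protease inhibitors, cleared at ≥10,000×g for 10 min at 4°C. BCA-quantified, 30 μg per lane. SDS gel, PVDF transfer, probed for PRAS40, phospho-PRAS40, Akt3, phospho-Akt Ser473, p27, cleaved PARP, cyclin D1 and Erk. HRP secondaries, ECL detection.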

[22] = tested on: Cancer cell lines; assay: Inhibition of PI3K in human colon cancer cells assessed as decrease in AKT2 level at 2 to 6 uM by Western blot analysis; type: cell-based
[23] = tested on: Cancer cell lines; assay: Inhibition of PI3K in human colon cancer cells assessed as decrease in pPRAS40 level at 2 to 6 uM by Western blot analysis; type: cell-based; procedure, shortened: as §5
[24] = tested on: Cancer cell lines; assay: Inhibition of PI3K in human colon cancer cells assessed as increase in cleaved PARP level at 2 to 6 uM by Western blot analysis; type: cell-based; procedure, shortened: as §5
[25] = tested on: Cancer cell lines; assay: Inhibition of PI3K in human colon cancer cells assessed as increase in p27 level at 2 to 6 uM by Western blot analysis; type: cell-based; procedure, shortened: as §5

Nitric oxide synthase, inducible (Homo sapiens), sequence (P35228 whole entry): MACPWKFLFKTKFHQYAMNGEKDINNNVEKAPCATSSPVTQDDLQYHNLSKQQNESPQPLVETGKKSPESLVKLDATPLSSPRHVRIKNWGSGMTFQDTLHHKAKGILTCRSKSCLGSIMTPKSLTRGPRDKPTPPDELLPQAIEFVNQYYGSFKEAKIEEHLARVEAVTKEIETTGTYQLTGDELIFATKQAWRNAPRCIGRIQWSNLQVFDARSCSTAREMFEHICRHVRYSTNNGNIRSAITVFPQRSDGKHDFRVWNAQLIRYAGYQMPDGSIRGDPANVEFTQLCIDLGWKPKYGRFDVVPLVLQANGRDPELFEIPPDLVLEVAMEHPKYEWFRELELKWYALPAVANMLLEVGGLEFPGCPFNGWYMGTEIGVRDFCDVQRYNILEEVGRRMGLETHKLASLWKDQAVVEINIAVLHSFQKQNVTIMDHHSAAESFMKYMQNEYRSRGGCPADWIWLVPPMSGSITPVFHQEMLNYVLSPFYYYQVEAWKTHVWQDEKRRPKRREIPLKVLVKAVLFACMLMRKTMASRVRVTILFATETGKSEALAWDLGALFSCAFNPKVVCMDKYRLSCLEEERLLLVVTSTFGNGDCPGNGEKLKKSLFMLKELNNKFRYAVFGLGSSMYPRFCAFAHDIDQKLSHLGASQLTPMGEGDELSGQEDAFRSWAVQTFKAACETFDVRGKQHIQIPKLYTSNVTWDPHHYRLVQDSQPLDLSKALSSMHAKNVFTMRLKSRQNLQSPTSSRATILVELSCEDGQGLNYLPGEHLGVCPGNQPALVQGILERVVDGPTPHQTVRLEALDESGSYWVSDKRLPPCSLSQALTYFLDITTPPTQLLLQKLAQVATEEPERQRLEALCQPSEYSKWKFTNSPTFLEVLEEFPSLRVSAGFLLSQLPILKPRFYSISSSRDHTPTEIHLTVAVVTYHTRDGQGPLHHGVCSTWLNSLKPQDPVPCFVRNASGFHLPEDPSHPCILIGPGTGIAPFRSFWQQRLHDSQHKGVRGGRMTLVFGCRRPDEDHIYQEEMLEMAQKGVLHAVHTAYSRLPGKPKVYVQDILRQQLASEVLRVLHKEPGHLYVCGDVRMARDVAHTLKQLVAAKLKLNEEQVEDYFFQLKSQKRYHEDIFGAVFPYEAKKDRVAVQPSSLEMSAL

| Compound | IC50 [1] | IC50 [2] | Ratio [3] | Ratio [4] | selectivity ratio [5] | Ratio [6] | IC50 [7] | IC50 [8] | IC50 [9] | IC50 [10] | IC50 [11] | IC50 [12] | IC50 [13] | also measured |
| --- | --- | --- | --- | --- | --- | --- | --- | --- | --- | --- | --- | --- | --- | --- |
| Br.N=C(N)[Se]CCc1ccccc1 | > 100 µM | > 100 µM | 2 | 2 | 2 | 2 | – | – | – | – | – | – | – | – |
| Br.N=C(N)SCCc1ccccc1 [PHENYLETHYLISOTHIOUREAHYDROBROMIDE] | > 100 µM | > 100 µM | 2 | 2 | 2 | 2 | > 100 µM | – | – | – | – | – | – | – |
| Br.Br.N=C(N)SCCc1ccc(CCSC(=N)N)cc1 | > 100 µM | – | 2 | – | 2 | 2 | 59.4 µM | > 100 µM | > 100 µM | > 100 µM | > 100 µM | > 100 µM | > 100 µM | inhibition [14]: inactive; inhibition [15]: inactive; inhibition [16]: inactive; inhibition [17]: inactive; inhibition [18]: inactive |
| Br.N=C(N)[Se]CCc1ccc(CC[Se]C(=N)N)cc1 | – | – | 2 | 2 | 2 | 2 | – | 9.7 µM | 3.22 µM | 4.17 µM | 6.64 µM | 5.33 µM | 6.03 µM | IC50 [19]: 3.84 µM; inhibition [20]: 25%; inhibition [21]: Active; inhibition [22]: Active; inhibition [23]: Active; inhibition [24]: Active; inhibition [25]: Active |
